From ChEMBL document CHEMBL1142700, “Nonpolar and short side chain groups at C-11beta of estradiol result in antiestrogens” (J Med Chem, 2005)

What was measured:
Ishikawa [1] = test: Inhibitory constant against stimulation of alkaline phosphatase activity in Ishikawa cells; weak mixed agonist/antagonist; format: functional, cell-based, Homo sapiens
[2] = target: Estrogen receptor (Rattus norvegicus) (UniProt P06211+Q62986); test: Relative binding affinity for estrogen receptor of rat uterine cytosol; format: protein assay
Method in brief: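 Cytosol from uteri of Sprague-Dawley rats taken 24 h after castration, homogenized in TEGDMo buffer (pH 7.4), spun at 105 000g. Incubated on ice overnight with 1 nM [3H]E2 and competitor at 10^-12 to 10^-6 M. Dextran-coated charcoal separation, counting. RBA = EC50 E2 / EC50 analogue × 100, at least three duplicate experiments.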

Ishikawa [3] = test: Relative stimulatory activity in Ishikawa cells with respect to E2; format: functional, Homo sapiens
Method in brief: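 Ishikawa alkaline phosphatase induction: phenol red-free medium, charcoal-stripped bovine serum, 3-day exposure to steroid across at least 6 log units. Read kinetically at 405 nm with 5 mM p-nitrophenyl phosphate, pH 9.8. RSA = (1/EC50 analogue) / (1/EC50 E2) × 100, fitted in at least three duplicate experiments.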

Ishikawa [4] = test: Inhibitory constant against stimulation of alkaline phosphatase activity in Ishikawa cells; not active; format: functional, cell-based, Homo sapiens
Ishikawa [5] = test: Inhibitory constant against stimulation of alkaline phosphatase activity in Ishikawa cells; format: functional, cell-based, Homo sapiens
[6] = target: Estrogen receptor beta (Homo sapiens) (UniProt Q92731); test: Inhibition of [3H]E2 binding to human Estrogen receptor-beta ligand binding domain (LBD) expressed in Escherichia coli lysates
Method in brief: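 Human ERβ LBD (M214-Q530) in E. coli lysates; overnight room-temperature competition with [3H]E2, charcoal separation of bound from free. RBA relative to E2 from EC50 ratio × 100, at least three duplicate experiments.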

[7] = target: T1, Estrogen receptor (Homo sapiens) (UniProt P03372); test: Inhibition of [3H]E2 binding to human Estrogen receptor-alpha ligand binding domain (LBD) expressed in Escherichia coli lysates
T1 sequence (whole entry): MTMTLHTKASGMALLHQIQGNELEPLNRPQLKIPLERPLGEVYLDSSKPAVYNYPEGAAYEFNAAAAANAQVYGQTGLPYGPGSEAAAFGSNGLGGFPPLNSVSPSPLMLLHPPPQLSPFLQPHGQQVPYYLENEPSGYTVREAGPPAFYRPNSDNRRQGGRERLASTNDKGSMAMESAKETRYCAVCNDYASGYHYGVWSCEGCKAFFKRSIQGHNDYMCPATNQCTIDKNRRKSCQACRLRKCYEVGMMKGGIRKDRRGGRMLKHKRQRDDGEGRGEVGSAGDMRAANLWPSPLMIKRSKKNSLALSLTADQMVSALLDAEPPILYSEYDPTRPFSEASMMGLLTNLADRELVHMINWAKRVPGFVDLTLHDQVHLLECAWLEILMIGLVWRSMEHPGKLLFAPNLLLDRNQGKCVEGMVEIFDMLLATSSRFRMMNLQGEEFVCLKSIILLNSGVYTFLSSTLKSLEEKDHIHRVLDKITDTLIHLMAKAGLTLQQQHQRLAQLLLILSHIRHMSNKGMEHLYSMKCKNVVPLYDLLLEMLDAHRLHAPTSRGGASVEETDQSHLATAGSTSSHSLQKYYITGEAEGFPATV
Method in brief: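 Human ERα LBD (M250-V595) expressed in E. coli lysates, competed against [3H]E2 overnight at room temperature. Bound separated by dextran-coated charcoal. RBA = EC50 of E2 / EC50 of analogue × 100, from at least three experiments in duplicate.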

Ishikawa [8] = test: Inhibitory constant of the compound against stimulationofalkaline phosphatase activity inIshikawa cells; weak mixed agonist/antagonist; format: functional, cell-based, Homo sapiens
Ishikawa [9] = test: Inhibitory constant against stimulation of alkaline phosphatase activity in Ishikawa cells; ag./ant. is mixed agonist/antagonist; format: functional, cell-based, Homo sapiens
Ishikawa [10] = test: Inhibitory constant against stimulation of alkaline phosphatase activity in Ishikawa cells; mixed agonist/antagonist moderate activity; format: functional, cell-based, Homo sapiens
Ishikawa [11] = test: Inhibitory constant against stimulation of alkaline phosphatase activity in Ishikawa cells; (agonist); format: functional, cell-based, Homo sapiens
Ishikawa [12] = test: Estrogenic potency measured as stimulation of alkaline phosphatase activity relative to E2 in human endometrialadenocarcinoma cells (Ishikawa); format: functional
Method in brief: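 Ishikawa human endometrial adenocarcinoma cells grown in phenol red-free medium with charcoal-stripped bovine serum and steroid over at least 6 orders of magnitude for 3 days. Cells washed, freeze-thawed, then given 5 mM p-nitrophenyl phosphate at pH 9.8, with kinetic reading of p-nitrophenol at 405 nm. At least three experiments in duplicate; EC50 by curve fitting.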

Ishikawa [13] = test: Inhibitory constant against stimulation of alkaline phosphatase activity in Ishikawa cells; na is not active; format: functional, cell-based, Homo sapiens

Estrogen receptor beta (Homo sapiens), sequence (Q92731 whole entry, the tested form may be a part): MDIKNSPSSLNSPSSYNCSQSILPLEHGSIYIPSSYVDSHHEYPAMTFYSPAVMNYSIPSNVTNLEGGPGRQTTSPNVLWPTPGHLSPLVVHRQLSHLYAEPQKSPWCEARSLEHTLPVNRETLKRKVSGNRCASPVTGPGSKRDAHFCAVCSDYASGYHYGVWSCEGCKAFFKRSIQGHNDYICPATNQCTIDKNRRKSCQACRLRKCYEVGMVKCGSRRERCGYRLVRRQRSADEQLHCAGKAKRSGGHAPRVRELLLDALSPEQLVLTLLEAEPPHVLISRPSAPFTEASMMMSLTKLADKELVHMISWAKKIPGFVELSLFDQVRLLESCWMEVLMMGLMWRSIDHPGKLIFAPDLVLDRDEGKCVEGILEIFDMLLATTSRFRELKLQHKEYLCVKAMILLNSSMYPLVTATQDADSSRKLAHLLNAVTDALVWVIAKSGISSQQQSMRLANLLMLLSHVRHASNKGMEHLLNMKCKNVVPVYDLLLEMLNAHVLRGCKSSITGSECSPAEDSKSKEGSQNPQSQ

Row | Compound | RBA [2] | RBA [6] | RBA [7] | Ki (Ishikawa [5]) | further results
1 | CNC(=O)CC[C@H]1C[C@]2(C)[C@@H](O)CC[C@H]2[C@@H]2CCc3cc(O)ccc3[C@@H]12 | 0.6% | – | – | – | Ki (Ishikawa [1]): Partial agonist
2 | CCC(=O)C[C@H]1C[C@]2(C)[C@@H](O)CC[C@H]2C2CCc3cc(O)ccc3[C@H]21 (single isomer, unassigned) | 18% | – | – | – | Stimulatory activity (Ishikawa [3]): 1.9%; Ki (Ishikawa [1]): Partial agonist
3 | CC(=O)CC[C@H]1C[C@]2(C)[C@@H](O)CC[C@H]2[C@@H]2CCc3cc(O)ccc3[C@@H]12 | 1% | – | – | – | Ki (Ishikawa [4]): Not Active
4 | CCOC(=S)C[C@H]1C[C@]2(C)[C@@H](O)CC[C@H]2C2CCc3cc(O)ccc3[C@H]21 (single isomer, unassigned) | 10% | – | – | 2.7 nM | –
5 | CCNC(=O)C[C@H]1C[C@]2(C)[C@@H](O)CC[C@H]2C2CCc3cc(O)ccc3[C@H]21 (single isomer, unassigned) | 0.1% | – | – | – | Ki (Ishikawa [8]): Partial agonist
6 | CCNC(=O)CC[C@H]1C[C@]2(C)[C@@H](O)CC[C@H]2[C@@H]2CCc3cc(O)ccc3[C@@H]12 | 3.7% | – | – | – | Ki (Ishikawa [1]): Partial agonist
7 | CC(C)OCCC[C@H]1C[C@]2(C)[C@@H](O)CC[C@H]2[C@@H]2CCc3cc(O)ccc3[C@@H]12 | 114% | 93% | 220% | 0.2 nM | –
8 | CC(C)OCC[C@H]1C[C@]2(C)[C@@H](O)CC[C@H]2C2CCc3cc(O)ccc3[C@H]21 (single isomer, unassigned) | 15% | 32% | 45% | 0.4 nM | –
9 | CC(C)OC(=O)C[C@H]1C[C@]2(C)[C@@H](O)CC[C@H]2C2CCc3cc(O)ccc3[C@H]21 (single isomer, unassigned) | 17% | – | – | 2.1 nM | –
10 | CCC(=O)CC[C@H]1C[C@]2(C)[C@@H](O)CC[C@H]2[C@@H]2CCc3cc(O)ccc3[C@@H]12 | 3.7% | – | – | 16 nM | –
11 | CCCC(=O)CC[C@H]1C[C@]2(C)[C@@H](O)CC[C@H]2[C@@H]2CCc3cc(O)ccc3[C@@H]12 | 7.7% | – | – | 13 nM | –
12 | CC(C)(C)COC(=O)C[C@H]1C[C@]2(C)[C@@H](O)CC[C@H]2C2CCc3cc(O)ccc3[C@H]21 (single isomer, unassigned) | 10% | – | – | 5.2 nM | –
13 | CC(C)(C)OCC[C@H]1C[C@]2(C)[C@@H](O)CC[C@H]2C2CCc3cc(O)ccc3[C@H]21 (single isomer, unassigned) | 2.3% | 2% | 5% | 20 nM | –
14 | CC(C)(C)OCCC[C@H]1C[C@]2(C)[C@@H](O)CC[C@H]2[C@@H]2CCc3cc(O)ccc3[C@@H]12 | 81% | 82% | 128% | 0.09 nM | –

More lines, main results first:

Row | RBA [2] | RBA [6] | RBA [7] | Compound | Ki (Ishikawa [5]) | further results
15 | 31% | 40% | 49% | CCOCC[C@H]1C[C@]2(C)[C@@H](O)CC[C@H]2C2CCc3cc(O)ccc3[C@H]21 (single isomer, unassigned) | 0.3 nM | –
16 | 44% | 268% | 102% | CCCCOC[C@H]1C[C@]2(C)[C@@H](O)CC[C@H]2[C@@H]2CCc3cc(O)ccc3[C@@H]12 | 0.1 nM | –
17 | 34% | 111% | 159% | COCCC[C@H]1C[C@]2(C)[C@@H](O)CC[C@H]2[C@@H]2CCc3cc(O)ccc3[C@@H]12 | 0.3 nM | –
18 | 65% | 88% | 54% | CCCOCC[C@H]1C[C@]2(C)[C@@H](O)CC[C@H]2C2CCc3cc(O)ccc3[C@H]21 (single isomer, unassigned) | 0.3 nM | –
19 | 43% | 125% | 146% | CCCOC[C@H]1C[C@]2(C)[C@@H](O)CC[C@H]2[C@@H]2CCc3cc(O)ccc3[C@@H]12 | 0.3 nM | –
20 | 16% | 34% | 112% | C[C@]12C[C@H](CCOCCF)[C@@H]3c4ccc(O)cc4CCC3[C@@H]1CC[C@@H]2O (single isomer, unassigned) | 55 nM | –
21 | 47% | 140% | 96% | C[C@]12C[C@H](CCCOCCF)[C@@H]3c4ccc(O)cc4CC[C@H]3[C@@H]1CC[C@@H]2O | 1.1 nM | –
22 | 28% | 73% | 70% | CCOC[C@H]1C[C@]2(C)[C@@H](O)CC[C@H]2[C@@H]2CCc3cc(O)ccc3[C@@H]12 | – | Ki (Ishikawa [9]): Partial agonist
23 | 10% | 35% | 27% | C[C@]12C[C@H](COCCF)[C@@H]3c4ccc(O)cc4CC[C@H]3[C@@H]1CC[C@@H]2O | – | Ki (Ishikawa [1]): Partial agonist
24 | 25% | 90% | 67% | COCC[C@H]1C[C@]2(C)[C@@H](O)CC[C@H]2C2CCc3cc(O)ccc3[C@H]21 (single isomer, unassigned) | – | Ki (Ishikawa [10]): Partial agonist
25 | 48% | 75% | 87% | CCOCCC[C@H]1C[C@]2(C)[C@@H](O)CC[C@H]2[C@@H]2CCc3cc(O)ccc3[C@@H]12 | 0.3 nM | –
26 | 20% | 240% | 114% | COC[C@H]1C[C@]2(C)C(O)CC[C@H]2[C@@H]2CCc3cc(O)ccc3[C@@H]12 (some centres undefined) | – | Ki (Ishikawa [11]): Agonist; Relative stimulatory activity (Ishikawa [12]): 125%
27 | 38% | – | – | CCCOC(=O)C[C@H]1C[C@]2(C)[C@@H](O)CC[C@H]2C2CCc3cc(O)ccc3[C@H]21 (single isomer, unassigned) | 1 nM | –
28 | 13% | – | – | CCCC(=O)C[C@H]1C[C@]2(C)[C@@H](O)CC[C@H]2C2CCc3cc(O)ccc3[C@H]21 (single isomer, unassigned) | 3.1 nM | –
29 | 2.1% | 21% | 7.5% | CCCCO[C@H]1C[C@]2(C)[C@@H](O)CC[C@H]2[C@@H]2CCc3cc(O)ccc3[C@H]21 | – | Ki (Ishikawa [13]): Not Active
